Activity calls are given as the source filed them. The calls are words filed in the database; no cut-off is given here.
Legend:
[1] = species: Rattus norvegicus; experiment: Increase in TG-2 expression in albino Wistar rat primary astroglial cells at 25 uM after 24 hrs; format: functional
In short: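 Primary Wistar rat astrocytes at 14 DIV were exposed to ligand 25 µM for 24 h. Densitometric percentage of TG-2 versus untreated control; HUVEC extract as positive control. Mean ± SD of four experiments.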

[2] = Displacement of [3H]DTG rom guinea pig brain sigma 2 receptor; set-up: species or system Cavia porcellus
[3] = species: Rattus norvegicus; experiment: Increase in TG-2 expression in albino Wistar rat primary 14 DIV astroglial cell at 25 uM after 24 hrs by CLSM analysis; format: functional
In short: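 Astrocytes at 14 DIV were treated with 25 µM for 24 h and fixed in 4% paraformaldehyde for 20 min. They were blocked with 1% normal serum for 1 h, then incubated overnight with anti-TG-2 monoclonal (1:500), followed by FITC and TRITC anti-IgG (1:64, 2 h each). Confocal imaging at fixed settings measured cytosolic and nuclear fluorescence intensity versus control after nonspecific subtraction.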

[4] = species: Rattus norvegicus; experiment: Activity at sigma 2 receptor in rat astroglial cells; format: cell-based
[5] = species: Rattus norvegicus; experiment: Increase of caspase 3 cleavage in albino Wistar rat primary astroglial cells at 25 uM after 24 hrs relative to control; format: functional
In short: (§1)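 Primary astrocytes from 1–2-day-old Wistar rat brains were grown 14 DIV, then exposed to ligand 25 µM for 24 h. Cells were lysed and sonicated, and 30 µg protein was run on 10% SDS-PAGE. Mean ± SD of four experiments; t test.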

[6] = Increase in apoptosis in albino Wistar rat primary 14 DIV astroglial cells at 25 uM after 24 hrs by TUNEL assay relative to control; format: functional
In short: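 Astrocytes at 14 DIV were treated 24 h at 25 µM. TUNEL labelling with fluorescein-dUTP at free 3′-OH DNA ends; apoptotic cells appear green (FITC), nonapoptotic cells red (PI). Apoptotic cells were counted against all cells in 10 random fields per dish and expressed as a percentage.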

[7] = target: Sigma non-opioid intracellular receptor 1 (Cavia porcellus, UniProt Q60492); experiment: Displacement of [3H](+)-pentazocine from guinea pig brain sigma 1 receptor
[8] = species: Rattus norvegicus; experiment: Decrease of caspase 3 cleavage in albino Wistar rat primary astroglial cells at 25 uM after 24 hrs relative to control; format: functional; in short: as §1

Sigma non-opioid intracellular receptor 1, sequence (Q60492 whole entry): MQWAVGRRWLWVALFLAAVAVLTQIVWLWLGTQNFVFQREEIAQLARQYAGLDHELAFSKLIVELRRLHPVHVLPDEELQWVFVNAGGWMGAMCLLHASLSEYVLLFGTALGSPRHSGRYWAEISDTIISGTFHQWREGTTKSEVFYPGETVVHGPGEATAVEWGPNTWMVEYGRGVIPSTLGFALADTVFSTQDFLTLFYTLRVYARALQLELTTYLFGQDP

Structure (SMILES)	Ki [2] [nM]	Ki [7] [nM]	also measured
CC[C@H]1C[C@H]2C[C@H]3c4[nH]c5ccc(OC)cc5c4CCN(C2)[C@@H]13 [IBOGAINE]	9310	–	Activity [1]: Active; Activity [3]: Active; Activity ([4]; filed as agonist): Agonist; Activity [5]: Active; Ratio [6]: 95%
COC(=O)C1(c2ccc(OC)cc2)CC1CN1CCC(Cc2ccccc2)CC1 (stereo not given)	14	1	–
COC(=O)C1(c2ccc(OC)cc2)CC1CN1CCN(c2ncccn2)CC1 (stereo not given)	> 10000	2030	–
O=C(CCCN1CCC(O)(c2ccc(Cl)cc2)CC1)c1ccc(F)cc1	–	–	Activity [3]: Active; Activity ([4]; filed as agonist): Agonist
COC(=O)C1(c2ccc(Cl)cc2)CC1CN1CCC(Cc2ccccc2)CC1 (stereo not given)	11.9	0.82	–
COC(=O)C1(c2ccc(Cl)cc2)CC1CN1CCN(c2ncccn2)CC1 (stereo not given)	2710	350	–
COC(=O)C1(c2ccc([N+](=O)[O-])cc2)CC1CN1CCC(O)(c2ccccc2)CC1 (stereo not given)	18	1.9	–
COC(=O)C1(c2ccccc2)CC1CN1CCC(Cc2ccccc2)CC1 (stereo not given)	13.2	2.2	–
COC(=O)C1(c2ccc(N)cc2)CC1CN1CCN(c2ncccn2)CC1 (stereo not given)	3590	> 10000	–
COC(=O)C1(c2ccccc2)CC1CN1CCN(c2ncccn2)CC1 (stereo not given)	> 10000	3090	–
COC(=O)C1(c2ccc(C)cc2)CC1CN1CCN(c2ccccn2)CC1 (stereo not given)	2170	497	–
COC(=O)C1(c2ccc(OC)cc2)CC1CN1CCN(c2ccccn2)CC1 (stereo not given)	> 10000	1260	–
CN(C)CCN(C)CCc1ccc(Cl)c(Cl)c1	–	–	Activity [1]: inactive; Activity [3]: Active; Activity ([4]; filed as agonist): Agonist; Ratio [6]: 7%; Activity [8]: Active
COC(=O)C1(c2ccc([N+](=O)[O-])cc2)CC1CN1CCN(c2ncccn2)CC1 (stereo not given)	> 10000	619	–
Cc1ccccc1NC(=N)Nc1ccccc1C [DITOLYLGUANIDINE]	49	–	–
COC(=O)C1(c2ccccc2)CC1CN1CCC(O)(c2ccccc2)CC1 (stereo not given)	34	3.1	–
COC(=O)C1(c2ccc([N+](=O)[O-])cc2)CC1CN1CCC(Cc2ccccc2)CC1 (stereo not given)	9	0.68	–
COC(=O)C1(c2ccc(C)cc2)CC1CN1CCC(Cc2ccccc2)CC1 (stereo not given)	8.9	0.97	–
COC(=O)C1(c2ccc(Cl)cc2)CC1CN1CCC(O)(c2ccccc2)CC1 (stereo not given)	19	1.7	–
COC(=O)C1(c2ccc([N+](=O)[O-])cc2)CC1CN1CCN(c2ccccn2)CC1 (stereo not given)	> 10000	769	–
COC(=O)C1(c2ccc(OC)cc2)CC1CN1CCC(O)(c2ccccc2)CC1 (stereo not given)	53	3.1	–
CC(C)=CCN1CC[C@]2(C)c3cc(O)ccc3C[C@H]1[C@H]2C [(+)-PENTAZOCINE]	1540	–	Activity [4]: inactive; Activity [8]: Active
COC(=O)C1(c2ccc(Cl)cc2)CC1CN1CCN(c2ccccn2)CC1 (stereo not given)	2400	707	–
CC[C@H]1C[C@@H]2C[C@H]3c4[nH]c5ccc(OC)cc5c4CCN(C2)[C@@H]13 [IBOGAINE]	–	250	–
COC(=O)C1(c2ccc(N)cc2)CC1CN1CCN(c2ccccn2)CC1 (stereo not given)	> 10000	> 10000	–
COC(=O)C1(c2ccccc2)CC1CN1CCN(c2ccccn2)CC1 (stereo not given)	6290	1330	–
COC(=O)C1(c2ccc(C)cc2)CC1CN1CCN(c2ncccn2)CC1 (stereo not given)	3360	353	–
